High-throughput results (PubChem)
Wee1 degr inh – human Wee1 degradation inhibition, primary screen; P30291; HeLa Luc-Wee1K328M stability, luciferase luminescence; 100% = proteasome inhibitor MG132 effect; reporter increase, % at 5 µM; hit rate 1.2% among 220,000; AID 1321;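 active means activation above the mean of all tested compounds plus 3 SD, set per screening run, cut at about 8.8% in these data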;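 further: cells exposed to compound for 20 h before luminescence read; 0% = DMSO alone and 100% = MG132 at 30 µM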
Mdm2 ligase inh – inhibitors of human Mdm2 E3 ubiquitin ligase | cell-based MDM2 ubiquitination luciferase reporter, 2 h; 0 = plate control, 100 = twice control, blank-subtracted | hit rate 0.11% among 210,000 | AID 1230 | Q00987 | signal enhancement, % at 5 µM;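 active means signal enhancement of 30% or more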;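 further: luminescence tracks abundance of the self-degrading MDM2-luciferase fusion protein; higher signal means inhibition of MDM2 E3 ligase activity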
Target sequence (Q00987 whole entry, looked up, the tested form may be a part): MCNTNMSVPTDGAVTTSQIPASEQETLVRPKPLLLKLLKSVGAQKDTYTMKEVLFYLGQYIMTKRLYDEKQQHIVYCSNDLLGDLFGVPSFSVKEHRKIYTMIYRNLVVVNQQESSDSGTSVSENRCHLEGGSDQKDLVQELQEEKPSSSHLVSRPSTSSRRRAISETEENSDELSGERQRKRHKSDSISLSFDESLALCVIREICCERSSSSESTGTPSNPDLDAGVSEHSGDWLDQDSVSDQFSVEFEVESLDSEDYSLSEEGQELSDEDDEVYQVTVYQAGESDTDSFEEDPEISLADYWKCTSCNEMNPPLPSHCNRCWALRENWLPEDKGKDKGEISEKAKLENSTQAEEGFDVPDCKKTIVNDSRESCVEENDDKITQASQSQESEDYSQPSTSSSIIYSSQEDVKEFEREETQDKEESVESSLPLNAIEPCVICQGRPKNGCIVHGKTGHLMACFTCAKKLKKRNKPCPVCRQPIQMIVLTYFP
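system = mammalian cells stably expressing self-ubiquitinating, self-degrading MDM2 E3–luciferase fusion | quantity = 2000 cells per well seeded | incubation = 4 h cell settling then 2 h compound exposure, 37 °C | signal = SteadyLite luminescence, 15 min reagent step | benchmarks = plate control and blank wells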
Pf gamet viab – P. falciparum stage V gametocyte viability inhibition. P. falciparum stage V gametocytes, ATP luminescence, 24 h. inhibition, % at 10.9 µM. hit rate 0.065% among 150,000. AID 743093;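 active means inhibition above the mean plus 3 SD of compounds within the control limits, set per campaign, cut at about 38% in these data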;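 further: 0% = DMSO wells and 100% = medium only without gametocytes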
m-calpain inh – blocks pig calpain II enzyme activity; hit rate 0.37% among 220,000; inhibition, % at 16 µM; purified calpain II, fluorogenic peptide substrate, 30 min; AID 1236;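 active means inhibition above about 50%, limit read from the data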
Hsp70 act – Hsp70 transcriptional activation, primary screen; AID 1203; activation, % at 10 µM; HeLa Hsp70 promoter luciferase reporter, luminescence; scaled: vehicle 0, proteasome-inhibitor control 100%; hit rate 0.04% among 200,000;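 active means activation above the mean across all tested compounds plus 3 SD, cutoff set per campaign, cut at about 5.5% in these data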;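 further: 100% = MG132 at 30 µM as the positive control and 0% = DMSO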
Starred values were filed as active, the others as inactive; / = no result given. Sampled rows, rich in hits. Any-hit rate of the full collection: about 1.5%.

SMILES	Wee1 degr inh	Mdm2 ligase inh	Pf gamet viab	m-calpain inh	Hsp70 act
COc1nc(Cl)cn(-c2ccc(C)cc2)c1=O	-0.6	-0.2	/	16.6	-0.1
O=C(N/N=C/C=C/c1ccccc1)c1n[nH]c2c1CCC2	9.1*	-17.4	/	-31.3	0.2
O=C(c1cccc(F)c1)N1CCCc2ccccc21	/	/	21.6	/	/
CC(C)c1cc(=O)[nH]c(N2CCN(Cc3ccc4c(c3)OCO4)CC2)n1	/	/	-3.2	/	/
CSc1nc2cc(Oc3cccc(Cl)c3Cl)c(Cl)cc2[nH]1	0.2	/	/	61.4*	0.1
CN(CC(=O)Nc1ccc(Cl)c(C(F)(F)F)c1)C(=O)/C=C/c1ccco1	-1.5	0.9	57.0*	-3.6	-0.6
C/C(=N\NC(=S)NC1CCCCC1)c1ccc(OC(F)F)cc1OC(F)F	-2.0	6.3	/	53.9*	-0.4
N#Cc1ccc(/C=C\c2nccc3c2[nH]c2ccccc23)cc1	-0.3	-27.6	2.2	-91.7	-0.2
COc1ccc(CCNC(=O)C(C(=O)c2ccccc2)n2ccccc2=O)cc1OC (stereo not given)	10.7*	-12.3	11.0	-13.2	0.2
CC1=C(C(=O)OCc2ccccc2)C(c2cccs2)N2C(=O)CCSC2=N1 (stereo not given)	-3.5	-4.4	22.5	60.6*	-0.1
Cc1nc2c3cc(F)ccc3n(CCN3CCCCC3)c2s1	9.7*	-11.9	/	6.1	0.6
O=C(NN=C1C2CC3CC1CC(Cl)(C3)C2)c1ccccn1	9.7*	-11.7	-18.1	27.3	0.1
CC1CCCCN1S(=O)(=O)c1ccc2c(c1)CCN2C(=O)C1CCC1 (stereo not given)	8.8*	4.3	-8.8	27.8	0.0
CC1CCN(S(=O)(=O)c2cccc(C(=O)NNC(=O)c3ccco3)c2)CC1	3.5	3.1	2.1	-8.0	/
CCOC(=O)CSc1n[nH]c(NC(=O)CC)n1	10.2*	-5.2	2.8	22.9	-0.1
O=C(NCc1ccncc1)c1ccc(Oc2ccccc2)cc1	4.9	-17.1	-0.7	-12.3	0.0
COc1ccc(N2C(=O)C(CC(=O)Nc3ccccc3)N(CCc3ccc(OC)c(OC)c3)C2=O)cc1 (stereo not given)	1.3	-1.6	/	-13.4	-0.3
CCN(CC)CCCN(Cc1cc2cc(OC)c(OC)cc2[nH]c1=O)C(=O)Nc1ccccc1	9.9*	-4.8	18.5	-174.0	-0.3
O=C(NCc1ccco1)c1cccc(Nc2nc3ccc(Br)cc3[nH]2)c1	-1.8	9.6	/	82.2*	-0.4
COc1cccc(/C=N/NC(=O)c2[nH]c(C)c(C(=O)N/N=C/c3cccc(OC)c3)c2C)c1	-1.2	36.0*	-3.0	-72.4	-0.4
Cc1ccc(C(=O)NC(C)CCc2ccccc2)cc1[N+](=O)[O-] (stereo not given)	11.3*	-11.5	/	7.1	-0.3
CCN(c1ccccc1)S(=O)(=O)c1cc(NC(=O)CSc2n[nH]c(=O)[nH]c2=O)ccc1Cl	9.2*	-2.6	-8.1	11.8	/
CC(C)C[C@H](NC(=O)c1[nH]cnc1C(=O)N[C@@H](C)c1ccccc1)C(=O)OCc1ccccc1	/	-8.9	/	56.2*	/
Cc1cc(C)cc(C(=O)NC(CC(N)=O)c2ccc(N3CCCCCC3)c([N+](=O)[O-])c2)c1 (stereo not given)	/	/	-7.3	/	/
Cn1nnnc1SCc1ccc(Cl)cc1	12.7*	-20.6	-16.1	-23.6	-0.1
SMILES	Wee1 degr inh	Mdm2 ligase inh	Pf gamet viab	m-calpain inh	Hsp70 act
O=C(COc1ccc([N+](=O)[O-])cc1)Nc1ccc(C(=O)NCc2cccnc2)cc1	2.3	1.5	-2.4	44.1	-0.4
CCOC(=O)N1CCC(NC(=O)CCC(=O)N2CCOc3ccc(C)cc32)CC1	10.3*	-3.3	/	-5.4	-0.2
C[C@H](NC(=O)c1nc[nH]c1C(=O)N[C@@H](Cc1ccccc1)C(=O)OC(C)(C)C)C(=O)OCc1ccccc1	/	/	-18.7	/	/
C=CS(=O)(=O)N(Cc1ccccc1Br)[C@H](CO)CC(C)C	/	/	5.5	/	/
C=CCc1cc(/C=C/c2nc(O)c([N+](=O)[O-])c(=O)[nH]2)cc(OC)c1O	9.0*	-18.9	/	-5.8	-0.1
COc1cc2c(cc1OC)C(C)N(S(=O)(=O)c1cn(C)cn1)CC2 (stereo not given)	9.4*	-12.8	-19.4	11.1	/
N#Cc1cc([N+](=O)[O-])ccc1NC(=O)COC(=O)C12CC3CC(CC(C3)C1)C2	-0.1	-7.6	/	53.9*	-0.4
COc1ccc(N=N/C(=C\O)C(=O)c2ccco2)cc1	-1.9	-10.3	-29.8	-11.8	0.5
CC(C)c1ccc(/C=C2\SC(N3CCOCC3)=NC2=O)cc1	9.2*	2.8	14.3	12.8	/
Cc1ccc(CN2CCSc3ccc(C(=O)N4CCN(c5ncccn5)CC4)cc32)cc1	-0.2	-4.1	/	-86.4	-0.1
CCOC(=O)N1CCN(C(=O)CCC(=O)N2CCOc3ccc(C)cc32)CC1	2.2	-9.4	/	/	-0.3
CC(C)(C)CC(=O)Nc1ccccc1N1CCN(c2ccccc2)CC1	10.8*	-13.0	16.2	23.8	-0.2
Cc1ccc(CNC(=O)c2ccc3c(=O)n(CC4CCCO4)c(=S)[nH]c3c2)cc1 (stereo not given)	0.8	-18.6	3.9	81.5*	-0.4
